Test results published in ChEMBL document CHEMBL2062373, “Discovery of pyrroloaminopyrazoles as novel PAK inhibitors” (J Med Chem, 2012).
In brackets after ≈: the same amount, converted by molar mass.

How the values were obtained:
[1] = Octanol/buffer partition coefficient, log D of the compound at pH 7.4; format: physicochemical
[2] = Volume of distribution at steady state in rat at 5 mg/kg, iv and 10 mg/kg, po; format: ADME, organism-based; conditions: in vivo, read-out: Vdss
[3] = Clearance in rat at 5 mg/kg, iv and 10 mg/kg, po; format: ADME, organism-based; conditions: in vivo
[4] = Metabolic stability in human liver microsomes assessed as extraction ratio; format: ADME, Microsome; conditions: read-out: ERH
[5] = Half life in rat at 5 mg/kg, iv and 10 mg/kg, po; format: ADME, organism-based; conditions: in vivo
[6] = target: T1, Serine/threonine-protein kinase PAK 4 (Homo sapiens, UniProt O96013); assay: Inhibition of PAK4-mediated GEF-H1 phosphorylation at Ser810 by cell based assay
[7] = Oral bioavailability in rat at 10 mg/kg; format: ADME, organism-based; conditions: in vivo
[8] = Efflux ratio of permeability from basolateral to apical side over apical to basolateral side in human Caco2 cells; format: ADME, cell-based; conditions: Caco-2
[9] = target: T2, Cyclin-dependent kinase 2 (Homo sapiens, UniProt P24941)
[10] = Aqueous solubility of the compound; format: physicochemical; conditions: buffer
[11] = target: T1, Serine/threonine-protein kinase PAK 4; assay: Inhibition of PAK4
[12] = Metabolic stability of the compound in human liver microsomes assessed as compound remaining after 30 mins; format: ADME, Microsome; conditions: read-out: Stability
[13] = target: T2, Cyclin-dependent kinase 2; assay: Inhibition of CDK2 at 1 uM
Mus musculus [14] = assay: Down regulation of GEF-H1 phosphorylation in human HCT116 cells xenografted in mouse tumor at 80 mg/kg/day, sc administered via continuous infusion measured after 18 hrs; format: functional, HCT-116; conditions: route subcutaneous
Method in brief: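 Tumour-bearing mice received drug by continuous infusion from an implanted subcutaneous pump at 80 mg/kg/day. Tumours were taken at 18 h and pGEF-H1 levels were measured. Downregulation is expressed as percent reduction.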

[15] = target: Glycogen synthase kinase-3 beta (Homo sapiens, UniProt P49841); assay: Inhibition of GSK3beta at 1000 nM
Homo sapiens [16] = species: Homo sapiens; assay: Inhibition of PKA at 1000 nM
Homo sapiens [17] = species: Homo sapiens; assay: Inhibition of RSK at 1000 nM
[18] = Antitumor activity against human M24 cells xenografted in mouse assessed as tumor growth inhibition at 7.5 mg/kg, po BID for 15 days; format: functional; conditions: M24, 360 h, read-out: TGI
[19] = target: Mitogen-activated protein kinase 1 (Homo sapiens, UniProt P28482); assay: Inhibition of Erk2 at 1000 nM
[20] = target: Serine/threonine-protein kinase 26 (Homo sapiens) (UniProt Q9P289); assay: Inhibition of MST4 at 1000 nM
[21] = target: AMP-activated protein kinase, AMPK (Homo sapiens) (UniProt P54646+O43741+P54619+Q9UGJ0+Q9Y478+Q13131+Q9UGI9); assay: Inhibition of AMPK at 1000 nM; format: protein-complex assay
Mus musculus [22] = assay: Free dug level in mouse xenografted with human M24 cells at 7.5 mg/kg, po BID for 15 days; format: ADME, organism-based; set-up: dose 7.5 mg/kg, route oral; conditions: in vivo, 360 h
Method in brief: (§1)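 The read-out is free drug exposure, reported as unbound average concentration (free Cave) in nM. It was obtained from mice dosed orally at the stated regimen, sid or bid, during the xenograft efficacy study.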

[23] = target: Cyclin-dependent kinase 7 (Homo sapiens) (UniProt P50613); assay: Inhibition of cdk7 at 1000 nM
[24] = target: Serine/threonine-protein kinase MARK1 (Homo sapiens, UniProt Q9P0L2); assay: Inhibition of MARK at 1000 nM
Mus musculus [25] = assay: Free dug level in mouse xenografted with human M24 cells at 15 mg/kg, po BID for 15 days; format: ADME, organism-based; set-up: dose 15 mg/kg, route oral; conditions: in vivo, 360 h; method in brief: as §1
[26] = Antitumor activity against human M24 cells xenografted in mouse assessed as tumor growth inhibition at 15 mg/kg, po BID for 15 days; format: functional; conditions: M24, 360 h, read-out: TGI
[27] = target: T3, Lymphokine-activated killer T-cell-originated protein kinase (Homo sapiens) (UniProt Q96KB5); assay: Inhibition of PBK at 1000 nM
T3 sequence (whole entry): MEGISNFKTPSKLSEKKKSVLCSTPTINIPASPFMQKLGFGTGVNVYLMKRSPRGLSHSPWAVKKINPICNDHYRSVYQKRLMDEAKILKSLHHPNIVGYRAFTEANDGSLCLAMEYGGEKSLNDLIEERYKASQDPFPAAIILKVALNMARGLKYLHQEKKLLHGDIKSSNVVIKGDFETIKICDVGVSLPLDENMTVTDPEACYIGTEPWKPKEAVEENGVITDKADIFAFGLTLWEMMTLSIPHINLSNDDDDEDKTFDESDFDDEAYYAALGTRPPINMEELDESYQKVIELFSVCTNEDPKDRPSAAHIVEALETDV

Mus musculus [28] = assay: Free dug level in mouse xenografted with human HCT116 cells at 50 mg/kg, po SID for 15 days; format: ADME, organism-based, HCT-116; set-up: dose 50 mg/kg, route oral; conditions: in vivo, 360 h; method in brief: as §1
Mus musculus [29] = assay: Free dug level in mouse xenografted with human HCT116 cells at 25 mg/kg, po BID for 15 days; format: ADME, organism-based, HCT-116; set-up: dose 25 mg/kg, route oral; conditions: in vivo, 360 h; method in brief: as §1
HCT-116 [30] = assay: Antitumor activity against human HCT116 cells xenografted in mouse assessed as tumor growth inhibition at 25 mg/kg, po BID for 15 days; format: functional; conditions: HCT-116, 360 h, read-out: TGI
HCT-116 [31] = assay: Antitumor activity against human HCT116 cells xenografted in mouse assessed as tumor growth inhibition at 50 mg/kg, po SID for 15 days; format: functional; conditions: HCT-116, 360 h, read-out: TGI

T1 sequence (O96013 whole entry): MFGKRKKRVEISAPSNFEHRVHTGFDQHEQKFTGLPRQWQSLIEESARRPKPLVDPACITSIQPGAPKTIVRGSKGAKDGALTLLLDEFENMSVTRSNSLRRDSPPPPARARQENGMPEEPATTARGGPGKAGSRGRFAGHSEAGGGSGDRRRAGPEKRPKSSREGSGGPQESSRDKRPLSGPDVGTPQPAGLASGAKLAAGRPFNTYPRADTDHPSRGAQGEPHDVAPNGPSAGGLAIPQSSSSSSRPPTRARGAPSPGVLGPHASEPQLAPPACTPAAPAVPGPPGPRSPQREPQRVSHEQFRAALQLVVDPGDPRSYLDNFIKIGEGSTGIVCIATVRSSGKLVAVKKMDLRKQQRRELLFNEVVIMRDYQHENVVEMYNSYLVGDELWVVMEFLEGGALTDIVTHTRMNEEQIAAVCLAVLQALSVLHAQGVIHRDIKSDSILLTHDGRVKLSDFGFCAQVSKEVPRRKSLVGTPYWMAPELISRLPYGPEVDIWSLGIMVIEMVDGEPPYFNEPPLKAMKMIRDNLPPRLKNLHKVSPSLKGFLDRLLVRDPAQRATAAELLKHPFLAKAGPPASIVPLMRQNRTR
Sequence of Glycogen synthase kinase-3 beta (P49841 whole entry, looked up): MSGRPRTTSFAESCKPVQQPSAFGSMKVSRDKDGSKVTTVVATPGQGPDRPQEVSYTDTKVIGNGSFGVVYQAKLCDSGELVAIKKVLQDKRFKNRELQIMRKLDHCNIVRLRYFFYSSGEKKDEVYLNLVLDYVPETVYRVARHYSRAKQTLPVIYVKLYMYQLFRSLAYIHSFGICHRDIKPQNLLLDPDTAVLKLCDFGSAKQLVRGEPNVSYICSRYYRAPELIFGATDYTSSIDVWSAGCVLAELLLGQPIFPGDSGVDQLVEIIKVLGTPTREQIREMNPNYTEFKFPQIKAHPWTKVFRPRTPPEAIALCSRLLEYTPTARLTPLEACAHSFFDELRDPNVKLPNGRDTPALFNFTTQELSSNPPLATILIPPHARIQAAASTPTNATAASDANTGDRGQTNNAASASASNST
Sequence of Mitogen-activated protein kinase 1 (P28482 whole entry): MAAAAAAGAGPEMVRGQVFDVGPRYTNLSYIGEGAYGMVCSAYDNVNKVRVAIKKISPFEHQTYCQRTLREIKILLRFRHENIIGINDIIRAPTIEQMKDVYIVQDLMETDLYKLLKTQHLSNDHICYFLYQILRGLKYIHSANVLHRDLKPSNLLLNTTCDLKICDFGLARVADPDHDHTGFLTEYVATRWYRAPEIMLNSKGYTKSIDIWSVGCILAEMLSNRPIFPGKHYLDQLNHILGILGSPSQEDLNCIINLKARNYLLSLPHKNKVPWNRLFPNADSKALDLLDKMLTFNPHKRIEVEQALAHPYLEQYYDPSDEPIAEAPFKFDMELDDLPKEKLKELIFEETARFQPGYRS
Sequence of Serine/threonine-protein kinase 26 (Homo sapiens) (Q9P289 2-416 limits assumed): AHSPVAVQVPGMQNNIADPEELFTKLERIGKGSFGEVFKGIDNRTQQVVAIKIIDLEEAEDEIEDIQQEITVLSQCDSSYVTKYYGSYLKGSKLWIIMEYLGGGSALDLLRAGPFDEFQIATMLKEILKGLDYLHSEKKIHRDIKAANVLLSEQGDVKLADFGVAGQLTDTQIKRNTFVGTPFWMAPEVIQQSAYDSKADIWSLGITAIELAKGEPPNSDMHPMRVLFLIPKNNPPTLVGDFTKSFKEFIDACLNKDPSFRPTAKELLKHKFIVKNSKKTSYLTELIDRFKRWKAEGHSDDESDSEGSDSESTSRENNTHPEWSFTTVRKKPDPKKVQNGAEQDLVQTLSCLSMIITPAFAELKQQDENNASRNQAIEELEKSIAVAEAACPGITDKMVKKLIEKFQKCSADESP
Sequence of Serine/threonine-protein kinase MARK1 (Q9P0L2 whole entry, looked up): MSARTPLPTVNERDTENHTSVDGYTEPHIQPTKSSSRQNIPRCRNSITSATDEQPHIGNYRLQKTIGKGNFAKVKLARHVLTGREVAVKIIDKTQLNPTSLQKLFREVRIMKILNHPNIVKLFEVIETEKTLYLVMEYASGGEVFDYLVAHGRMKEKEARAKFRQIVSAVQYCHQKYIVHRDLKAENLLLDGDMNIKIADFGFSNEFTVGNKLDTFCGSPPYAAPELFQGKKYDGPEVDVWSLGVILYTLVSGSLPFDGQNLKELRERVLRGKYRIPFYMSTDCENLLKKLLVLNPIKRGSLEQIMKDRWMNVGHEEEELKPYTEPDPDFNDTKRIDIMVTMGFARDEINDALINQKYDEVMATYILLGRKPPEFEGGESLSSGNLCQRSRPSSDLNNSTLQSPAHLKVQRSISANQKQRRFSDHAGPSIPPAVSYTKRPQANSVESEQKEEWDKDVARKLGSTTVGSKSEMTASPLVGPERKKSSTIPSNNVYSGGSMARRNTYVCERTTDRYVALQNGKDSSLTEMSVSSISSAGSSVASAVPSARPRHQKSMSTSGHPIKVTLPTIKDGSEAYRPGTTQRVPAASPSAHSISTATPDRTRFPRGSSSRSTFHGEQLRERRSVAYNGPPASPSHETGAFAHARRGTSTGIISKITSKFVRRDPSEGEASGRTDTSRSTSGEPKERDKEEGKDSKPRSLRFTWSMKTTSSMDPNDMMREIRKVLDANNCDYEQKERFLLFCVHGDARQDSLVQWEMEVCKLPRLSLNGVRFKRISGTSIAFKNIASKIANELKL
Sequence of Cyclin-dependent kinase 7 (Homo sapiens) (P50613 whole entry): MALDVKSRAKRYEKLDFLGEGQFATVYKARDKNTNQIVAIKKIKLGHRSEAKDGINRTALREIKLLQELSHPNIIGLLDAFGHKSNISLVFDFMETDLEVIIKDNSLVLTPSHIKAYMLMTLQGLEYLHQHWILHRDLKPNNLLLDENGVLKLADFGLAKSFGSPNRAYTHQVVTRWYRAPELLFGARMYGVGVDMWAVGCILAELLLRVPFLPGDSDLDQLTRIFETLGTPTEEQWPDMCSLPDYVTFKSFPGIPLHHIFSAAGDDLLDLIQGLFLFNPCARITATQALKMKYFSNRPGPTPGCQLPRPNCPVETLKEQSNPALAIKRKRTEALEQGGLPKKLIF

| logD [1] | Vd [2] | clearance [3] | hepatic extraction ratio [4] | half-life [5] | EC50 ([6]; read-out: EC50) | bioavailability [7] | efflux ratio [8] | Ki [11] | Compound | also measured |
| --- | --- | --- | --- | --- | --- | --- | --- | --- | --- | --- |
| 1.5 | 2.8 L/kg | 24.1 mL/min/kg | 0.42 | 1.5 h | 7 nM | 46% |  |  | CN(C)C[C@@H](OC(=O)N1Cc2c(NC(=O)C3(C(F)(F)F)CC3)n[nH]c2C1(C)C)c1ccccc1 |  |
| 2.48 |  |  | 1 |  |  |  | 3.6 |  | CN(C)C[C@@H](OC(=O)N1Cc2c(NC(=O)C3CCCCO3)n[nH]c2C1(C)C)c1ccccc1 (mixture of isomers) |  |
| 2.66 |  |  |  |  |  |  |  |  | CN(C)C[C@@H](OC(=O)N1Cc2c(NC(=O)c3ccccc3)n[nH]c2C1(C)C)c1ccccc1 | Ki [9]: 2000 nM; solubility [10]: 434 µM (≈ 194 µg/mL) |
| 2.68 |  |  | 0.9 |  | 15 nM |  | 1.17 |  | CN(C)C[C@@H](OC(=O)N1Cc2c(NC(=O)c3ccc(F)cc3F)n[nH]c2C1(C)C)c1ccccc1 |  |
| 3.2 |  |  | 0.7 |  | 21 nM |  | 187 | 207 nM | CN1CCN(C(=O)N2Cc3c(n[nH]c3NC(=O)c3ccccc3)C2(C)C)C(c2ccccc2)C1 (stereo unspecified) |  |
| 3.6 |  |  |  |  | 12.6 nM |  |  | 6 nM | CN(C)C[C@@H](NC(=O)c1ccc2[nH]nc(-c3nc4ccccc4[nH]3)c2c1)c1ccccc1 |  |
| 5.45 |  |  |  |  | 810 nM |  |  |  | CN1CCN(C(=O)N2Cc3c(NC(=O)c4cccc(Oc5ccccc5)c4)n[nH]c3C2(C)C)[C@@H](Cc2ccccc2)C1 | remaining at 0.5 h [12]: 2%; inhibition [13]: 20% |
| 1.77 |  |  | 0.39 |  |  |  | 326 | 30 nM | CN(C)C[C@@H](NC(=O)N1Cc2c(NC(=O)c3ccccc3)n[nH]c2C1(C)C)c1ccccc1 | Ki [9]: 1800 nM; Activity (Mus musculus [14]): 61%; solubility [10]: 395 µM (≈ 176 µg/mL) |
| 2.08 | 2.2 L/kg | 69 mL/min/kg | 0.4 | 0.5 h |  | 20% | 8.7 |  | CN(C)C[C@@H](OC(=O)N1Cc2c(NC(=O)C3CCCO3)n[nH]c2C1(C)C)c1ccccc1 (mixture of isomers) |  |
| 2.33 |  |  | 0.38 |  |  |  | 231 |  | CN(C)C[C@@H](NC(=O)N1Cc2c(NC(=O)c3ccccc3F)n[nH]c2C1(C)C)c1ccccc1 |  |
| 1.61 | 4.3 L/kg | 37 mL/min/kg | 0.55 | 1.3 h | 1 nM | 45% |  |  | CN(C)C[C@@H](OC(=O)N1Cc2c(NC(=O)C(C)(C)C(F)(F)F)n[nH]c2C1(C)C)c1ccccc1 | inhibition [15]: > 70%; inhibition (Homo sapiens [16]): > 70%; inhibition (Homo sapiens [17]): > 70%; inhibition in vivo at 7.5 mg/kg [18]: 67%; inhibition [19]: > 70%; inhibition [20]: > 70%; inhibition [21]: > 70%; Drug uptake(free) (Mus musculus [22]): 13.9 nM; inhibition [23]: > 70%; inhibition [24]: > 70%; Drug uptake(free) (Mus musculus [25]): 31 nM; inhibition in vivo at 15 mg/kg [26]: 87%; inhibition [27]: > 70% |
| 2.79 | 6.1 L/kg | 98 mL/min/kg | 0.7 | 1.1 h | 9 nM | 9% | 7 | 13 nM | CN(C)C[C@@H](OC(=O)N1Cc2c(NC(=O)c3ccc(F)cc3)n[nH]c2C1(C)C)c1ccccc1 | Drug uptake(free) (Mus musculus [28]): 70 nM; Drug uptake(free) (Mus musculus [29]): 25 nM; Ki [9]: 1160 nM; inhibition in vivo at 25 mg/kg (HCT-116 [30]): 61%; inhibition in vivo at 50 mg/kg (HCT-116 [31]): 12%; solubility [10]: 404 µM (≈ 188 µg/mL) |
| 1.6 |  |  | 0.6 |  | < 1 nM |  |  |  | CN(C)C[C@@H](OC(=O)N1Cc2c(NC(=O)C3(C(F)(F)F)CCC3)n[nH]c2C1(C)C)c1ccccc1 |  |
| 2.68 |  |  | 0.5 |  |  |  | 53.6 |  | CN(C)C[C@H](c1ccccc1)N(C)C(=O)N1Cc2c(NC(=O)c3ccccc3)n[nH]c2C1(C)C | EC50 [6]: Not Active |
| 2.23 | 4.8 L/kg | 146 mL/min/kg | 0.67 | 0.7 h |  | 2% | 1.61 |  | CN(C)C[C@@H](OC(=O)N1Cc2c(NC(=O)c3ccccn3)n[nH]c2C1(C)C)c1ccccc1 |  |
|  |  |  |  |  |  |  |  | 2.8 nM | CN(C)C[C@@H](NC(=O)c1ccc2[nH]nc(-c3nc4ccc(NCc5ccc(-c6ccccn6)cc5)cc4[nH]3)c2c1)c1ccccc1 |  |
